Reference: paper PMC11362645 (International Journal for Parasitology: Parasites and …, 2024)
Marks after values point to notes of the source that are not given here.

How the values were obtained:
[1] = tested on: Madin-Darby bovine kidney (MDBK) cells; assay: In vitro MTT cytotoxicity assay on MDBK cells; format: cell-based; details: MDBK cells; for Average cell viability (%) / Concentration that significantly reduced the viability of MDBK cells: 24 h, MTT; for Maximum non-toxic concentration: highest concentration with no significant effect on cell viability
Summary of the method: (§1)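 MDBK cells (NBL-1) were kept in MEM with 10% FBS and penicillin/streptomycin at 37 °C, 5% CO2, and passaged with Accutase at ~70% confluence. Cells were seeded at 2×10^4/well and grown 24 h. Test compound was added at final 0.1, 1, 10, 50 or 100 μM, with a DMSO solvent control, for 24 h. MTT was added for 2 h, formazan dissolved in 99% isopropanol, and A562 read. Viability = compound/DMSO ×100. Maximum non-toxic concentration = highest concentration with no significant viability effect. Three repeats.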

[2] = In vitro MTT cytotoxicity assay on MDBK cells; format: cell-based, bovine; details: bovine, MDBK cells (NBL-1 strain)
Summary of the method: as §1

[3] = tested on: E. tenella sporozoites; assay: In vitro viability assay for E. tenella sporozoites; format: cell-based, Eimeria tenella; details: for Sporozoite viability: 24 h, DMSO-treated group = 100%; for Potency of anti-parasitical effect against Eimeria parasites (category by IC50): criteria of Isah et al., 2016: high, moderate, low/no potency
Summary of the method: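 E. tenella OPU strain oocysts were sporulated in ~0.1% potassium dichromate at 28 °C and hypochlorite-treated. Sporocysts were excysted for 1–2 h at 41 °C in HBSS with 1% taurodeoxycholic acid and 0.25% trypsin. Sporozoites at 5×10^6/ml in phenol-red-free RPMI 1640 with antibiotics got test compound (screen 100 μM; IC50 range 1–100 μM) for 24 h at 37 °C, 5% CO2. Cell Count Reagent SF was then added for 3 h. Viability was expressed relative to DMSO = 100%.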

[4] = commercially available pure compounds at 100 μM

| Compound | Average cell viability (%) ([1]; 0.1 μM) | Average cell viability (%) ([1]; 1 μM) | Average cell viability (%) ([1]; 10 μM) | Average cell viability (%) ([1]; 50 μM) | Average cell viability (%) ([1]; 100 μM) | Maximum non-toxic concentration [1] | viability at 24 h, 0.1 µM [2] | viability at 24 h, 1 µM [2] | viability at 24 h, 10 µM [2] | viability at 24 h, 50 µM [2] | viability at 24 h, 100 µM [2] | Sporozoite viability ([3]; natural components at 100 μM) | Potency of anti-parasitical effect against Eimeria parasites (category by IC50) [3] | Concentration that significantly reduced the viability of MDBK cells [1] | Sporozoite viability [3, 4] |
| --- | --- | --- | --- | --- | --- | --- | --- | --- | --- | --- | --- | --- | --- | --- | --- |
| COc1cc(CCc2ccccc2O)cc(OC)c1O [Component A-2, 4,2′-Dihydroxy-3,5-dimethoxydihydrostilbene] | 98.7% | 105.9% | 107.0% | 103.4% | 107.3% | 100 µM | – | – | – | – | – | – | – | – | – |
| Oc1cc(O)c2c(c1)O[C@H](c1ccc(O)c(O)c1)[C@H](O)C2 [Component A-3, Epicatechin] | – | – | – | – | – | 100 µM | 103% | 91% | 92.3% | 109% | 108% | – | – | – | – |
| O=c1c(O[C@@H]2O[C@H](CO)[C@@H](O)[C@H](O)[C@H]2O)c(-c2ccc(O)c(O)c2)oc2cc(O)cc(O)c12 [Component A-4, Isoquercitrin] | – | – | – | – | – | 100 µM | 98% | 110% | 104% | 109% | 104% | – | – | – | – |
| Oc1cc(O)cc(/C=C/c2ccccc2)c1 [Component A-5, Pinosylvin] | – | – | – | – | – | 100 µM | 103% | 102% | 103% | 110% | 106% | – | – | – | – |
| C[C@H]1[C@H](C)CC[C@]2(CO)CC[C@]3(C)C(=CC[C@@H]4[C@@]5(C)CC[C@H](O)C(C)(C)[C@@H]5CC[C@]43C)[C@H]12 [Component B-1, Uvaol] | – | – | – | – | – | 10 µM | 95.6% | 99.9% | 110% | 55.9% | 36.2% | – | – | – | – |
| CC1(C)CC[C@]2(C)CC[C@]3(C)C(=CC[C@@H]4[C@@]5(C)CC[C@H](O)C(C)(C)[C@@H]5CC[C@]43C)[C@@H]2C1 [Component C-1, β-Amyrin] | – | – | – | – | – | 100 µM | 78.1% | 82.6% | 88.6% | 87.7% | 82.4% | no significant effect | – | – | – |
| COc1ccc(-c2cc(=O)c3c(O)c(C)c(OC)cc3o2)cc1 [Component C-2, 8-Demethyleucalyptin] | 97.8% | 92.5% | 98.7% | 85.2* % | 80.8* % | 10 µM | – | – | – | – | – | – | – | – | – |
| CC1(C)CC[C@]2(C(=O)O)CC[C@]3(C)C(=CC[C@@H]4[C@@]5(C)CC[C@H](O)C(C)(C)[C@@H]5CC[C@]43C)[C@@H]2C1 [Component C-5, Oleanolic acid] | – | – | – | – | – | 50 µM | 99.9% | 99.2% | 102% | 105% | 16.2% | – | high potency | 100 µM | – |
| O=C(CCc1ccc(O)cc1)c1c(O)cc(O[C@@H]2O[C@H](CO)[C@@H](O)[C@H](O)[C@H]2O)cc1O [Component C-6, Trilobatin] | 89.1% | 90.7% | 91.4% | 92.9% | 93.6% | 100 µM | – | – | – | – | – | – | – | – | – |
| O=C(CCc1ccc(O)cc1)c1c(O)cc(O)cc1O[C@@H]1O[C@H](CO)[C@@H](O)[C@H](O)[C@H]1O [Component C-7, Phlorhizin] | 87.9% | 90.9% | 98.2% | 95.8% | 107.4% | 100 µM | – | – | – | – | – | – | – | – | – |
| O=C1C[C@@H](c2ccc(O)cc2)Oc2cc(O)cc(O)c21 [Component D-1, Naringenin] | – | – | – | – | – | 100 µM | 92.2% | 97.3% | 99.3% | 109% | 107% | – | – | – | – |
| C[C@H]1[C@H](C)CC[C@]2(C(=O)O)CC[C@]3(C)C(=CC[C@@H]4[C@@]5(C)CC[C@H](O)C(C)(C)[C@@H]5CC[C@]43C)[C@H]12 [Component D-3, Ursolic acid] | – | – | – | – | – | 10 µM | 92.9% | 86.4% | 105% | -13.1% | -14.2% | – | low/no potency | – | – |
| Oc1cc(O)c2c(c1)O[C@H](c1cc(O)c(O)c(O)c1)[C@@H](O)C2 [Component F-1, Gallocatechin] | – | – | – | – | – | 100 µM | 80.8% | 81.4% | 93.9% | 92.6% | 85.2% | – | – | – | – |
| COC1OC(CO)C(O)C(O)C1O (stereo not drawn) [Component F-2, β-Methylglucoside] | 99.2% | 102.1% | 104.6% | 102.0% | 104.9% | 100 µM | – | – | – | – | – | – | – | – | – |
| O=c1c(O[C@@H]2O[C@@H](CO)[C@H](O)[C@H]2O)c(-c2ccc(O)c(O)c2)oc2cc(O)cc(O)c12 [Component G-1, Avicularin] | – | – | – | – | – | 100 µM | 94.6% | 96.9% | 88.5% | 104% | 89.5% | – | – | – | – |
| COc1cc(C)cc(O)c1 [Component H-1, 3-Methoxy-5-methylphenol] | – | – | – | – | – | 100 µM | 106% | 109% | 106% | 113% | 112% | – | – | – | – |
| Cc1cc(O)cc(O)c1 [Component H-2, 5-Methylbenzene-1,3-diol] | – | – | – | – | – | 100 µM | 92% | 95.3% | 94.8% | 93.4% | 93.3% | – | – | – | – |
| C[C@@H]1O[C@@H](O[C@H]2[C@H](O)[C@@H](O)[C@H](OC[C@H]3O[C@@H](OC(=O)[C@]45CCC(C)(C)C[C@H]4C4=CC[C@@H]6[C@@]7(C)CC[C@H](O[C@@H]8OC[C@H](O)[C@H](O)[C@H]8O[C@@H]8O[C@H](CO)[C@@H](O)[C@H](O)[C@H]8O)[C@@](C)(CO)[C@@H]7CC[C@@]6(C)[C@]4(C)CC5)[C@H](O)[C@@H](O)[C@@H]3O)O[C@@H]2CO)[C@H](O)[C@H](O)[C@H]1O [Component I-1, Cauloside G] | 100.7% | 103.3% | 103.7% | 97.0% | 89.4% | 100 µM | – | – | – | – | – | – | – | – | – |
| OC[C@H]1O[C@@H](Oc2ccc(O)cc2)[C@H](O)[C@@H](O)[C@@H]1O [E−1, Arbutin] | – | – | – | – | – | 100 µM | 83.1% | 86.4% | 87.1% | 108% | 102% | – | – | – | – |
| Oc1cc(O)c2c(c1)OC(c1ccc(O)c(O)c1)C(O)C2 (stereo not shown) [E−2, Catechin] | 101.1% | 102.5% | 109.8% | 104.9% | 114.0% | 100 µM | – | – | – | – | – | – | – | – | – |
| CC[C@@H](C(=O)[C@@H](C)[C@@H](O)[C@H](C)CCc1ccc(C)c(O)c1C(=O)O)[C@H]1O[C@](CC)([C@H]2CC[C@](O)(CC)[C@H](C)O2)C[C@@H]1C [lasalocid, reference compound] | – | – | – | – | – | 1 µM | 107% | 110% | 54.3% | 1.1% | 0.4% | – | – | higher than 10 μM | – |
| C[C@H]1[C@H](C)CC[C@]2(C)CC[C@]3(C)C(=CC[C@@H]4[C@@]5(C)CC[C@H](O)C(C)(C)[C@@H]5CC[C@]43C)[C@H]12 [α-amyrin, reference compound] | – | – | – | – | – | – | – | – | – | – | – | – | – | – | did not significantly reduce |
| CC1(C)CC[C@]2(C)CC[C@]3(C)C(=CC[C@@H]4[C@@]5(C)CC[C@H](O)C(C)(C)[C@@H]5CC[C@]43C)[C@@H]2C1 [β-amyrin, reference compound] | – | – | – | – | – | – | – | – | – | – | – | – | – | – | did not significantly reduce |
